Active and inactive are the calls of the source. The calls are words filed in the database; no cut-off is given here.
Experiments:
[1] = tested on: Mus musculus; test: In vivo inhibition of Wnt/beta-catenin signaling pathway in NOD/SCID mouse xenografted with human CRC240 cells assessed as reduction in survivin protein expression at 1 mg/kg, po administered 11 days by Western blot method; format: functional, organism-based
Method in brief: (§1)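 CRC240 PDX tumours were taken from NOD/SCID mice the day after 11 days of once-daily oral dosing (1 mg/kg, in 10% NMP/90% PEG300). Tumours were lysed in RIPA buffer and immunoblotted for Axin2, survivin and c-Myc. Bands were normalized to β-actin, n = 3, two-tailed t-test versus vehicle.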

[2] = tested on: Mus musculus; test: Toxicity in NOD/SCID mouse xenografted with human CRC240 cells assessed as change in body weight at 1 mg/kg, po administered 11 days and measured on day 4, 8 during compound dosing and day 11 post last dose; format: organism-based; details: in vivo, 264 h
Method in brief: (§2)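 Minced CRC240 PDX tissue (150 mg/ml in PBS, 200 μl) implanted in flanks of NOD/SCID mice. At about 100 mm3 tumours, mice randomized and dosed orally once daily for 11 days. Vehicle: 10% 1-methyl-2-pyrrolidinone/90% PEG300, with dosing suspensions or solutions at […] or 0.2 mg/ml. Tumour size and body weight recorded on days 0, 4, 8 and 11. n = 3, two-tailed t-test versus vehicle.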

[3] = tested on: Mus musculus; test: Dose normalized AUC (0 to infinity) in NOD/SCID mouse at 1 mg/kg, po by LC-MS/MS-based non-compartmental extravascular input analysis; format: ADME, organism-based; details: in vivo
[4] = organism: Homo sapiens; test: Inhibition of Wnt/beta-catenin signaling pathway in human HCT116 whole cell lysate harboring beta-catenin mutation assessed as reduction in c-Myc protein expression at 5 uM after 18 hrs by Western blot analysis
Method in brief: (§3)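 CCRC240, HCT116 or SW480 cells were grown to 50–70% confluency and exposed 18 h to 5 μM compound in DMSO. Whole-cell lysates were blotted for c-Myc, cyclin D1 and survivin. Hypotonic cytosolic fractions, syringe-dispersed and centrifuged 120 min, were blotted for β-catenin and Axin2. β-Actin served as loading control.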

[5] = organism: Homo sapiens; test: Inhibition of Wnt/beta-catenin signaling pathway in human HCT116 cells cytosol lysate harboring beta-catenin mutation assessed as reduction in beta-catenin protein expression at 5 uM after 18 hrs by Western blot analysis; format: cell-based; method in brief: as §3
[6] = tested on: Mus musculus; test: Dose normalized AUC (0 to infinity) in NOD/SCID mouse at 1 mg/kg, po by LC-MS/MS-based compartmental first order extravascular input, first order elimination analysis; format: ADME, organism-based; details: in vivo
[7] = tested on: SW480; test: Antiproliferative activity against human SW480 cells after 72 hrs by colorimetric MTS assay; format: functional, cell-based; details: SW480, 72 h
Method in brief: (§4)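 Cells plated at 5000 per well in their own media (Leibovitz's for SW948; McCoy's 5A for HT-29/HCT116; MEM for SW480; RPMI for CRC240/DLD-1) with 10% FBS. Exposed 72 h to compound, 0.001–10 μM or 0.04–10 μM, then colorimetric MTS read-out. […] CRC240 is a patient-derived xenograft line.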

[8] = organism: Homo sapiens; test: Inhibition of Wnt/beta-catenin signaling pathway in human SW480 cells cytosol lysate harboring APC mutation assessed as reduction in beta-catenin protein expression at 5 uM after 18 hrs by Western blot analysis; format: cell-based; method in brief: as §3
[9] = organism: Homo sapiens; test: Inhibition of Wnt/beta-catenin signaling pathway in human CRC240 whole cell lysate assessed as reduction in cyclin D1 protein expression at 5 uM after 18 hrs by Western blot analysis; method in brief: as §3
[10] = tested on: Homo sapiens; test: Antitumor activity against human CRC240 cells xenografted in NOD/SCID mouse at 1 mg/kg, po administered 11 days and measured on day 4, 8 during compound dosing and day 11 post last dose; format: functional, organism-based; method in brief: as §2
[11] = tested on: HT-29; test: Antiproliferative activity against human HT-29 cells after 72 hrs by colorimetric MTS assay; format: functional, cell-based; details: HT-29, 72 h; method in brief: as §4
[12] = tested on: DLD-1; test: Antiproliferative activity against human DLD1 cells after 72 hrs by colorimetric MTS assay; format: functional, cell-based; details: DLD-1, 72 h; method in brief: as §4
[13] = organism: Homo sapiens; test: Inhibition of Wnt/beta-catenin signaling pathway in human CRC240 whole cell lysate assessed as reduction in survivin protein expression at 5 uM after 18 hrs by Western blot analysis; method in brief: as §3
[14] = tested on: Mus musculus; test: Time at which plasma concentration stays above in vitro IC50 for inhibition of Wnt3A-stimulated Wnt/beta-catenin pathway in HEK293 cells in NOD/SCID mouse at 1 mg/kg, po by LC-MS/MS analysis; format: organism-based; details: in vivo
Method in brief: (§5)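 NOD/SCID mice (n = 4) received a single oral dose of 1 mg/kg from a 0.2 mg/mL solution in 10% NMP/90% PEG300. Serial tail-vein blood was taken from pre-dose to 72 h and plasma kept at −80 °C. Samples were extracted with ethyl acetate against an internal standard and run on LC/MS/MS (MRM 405.8/218.9). The calibration range was 2.4–1000 ng/mL in plasma.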

[15] = organism: Homo sapiens; test: Inhibition of Wnt/beta-catenin signaling pathway in human SW480 whole cell lysate harboring APC mutation assessed as reduction in c-Myc protein expression at 5 uM after 18 hrs by Western blot analysis; method in brief: as §3
[16] = Inhibition of Wnt3A-stimulated Wnt/beta-catenin pathway in HEK293 cells transfected with p8xTOPFlash, Renilla luciferase plasmid pRL-TK and pLKO.1 after 6 hrs by Dual topflash luciferase reporter assay; format: cell-based; details: Homo sapiens, HEK293, 6 h
Method in brief: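 HEK293 cells stably carrying p8xTOPFlash, pRL-TK and pLKO.1 were grown overnight to confluence in MEM/10% FBS with 1 μg/ml puromycin. Wnt-3A conditioned medium (from L Wnt-3A cells) containing compound (0.04–10 μM) or DMSO was added for 6 h. Dual-luciferase was read, with the Wnt3A+DMSO signal set as 100%.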

[17] = tested on: CCD-841CoN; test: Stimulation of mitochondrial respiration in human CCD-841-CoN cells assessed as increase in oxygen consumption rate at 1 uM under basal conditions by polarographic analysis
[18] = organism: Homo sapiens; test: Inhibition of Wnt/beta-catenin signaling pathway in human SW480 whole cell lysate harboring APC mutation assessed as reduction in cyclin D1 protein expression at 5 uM after 18 hrs by Western blot analysis; method in brief: as §3
[19] = tested on: Mus musculus; test: In vivo inhibition of Wnt/beta-catenin signaling pathway in NOD/SCID mouse xenografted with human CRC240 cells assessed as reduction in Axin2 protein expression at 1 mg/kg, po administered 11 days by Western blot method; format: functional, organism-based; method in brief: as §1
[20] = organism: Homo sapiens; test: Inhibition of Wnt/beta-catenin signaling pathway in human HCT116 whole cell lysate harboring beta-catenin mutation assessed as reduction in survivin protein expression at 5 uM after 18 hrs by Western blot analysis; method in brief: as §3
[21] = organism: Homo sapiens; test: Inhibition of Wnt/beta-catenin signaling pathway in human CRC240 cells cytosol lysate assessed as reduction in beta-catenin protein expression at 5 uM after 18 hrs by Western blot analysis; format: cell-based; method in brief: as §3
[22] = organism: Homo sapiens; test: Inhibition of Wnt/beta-catenin signaling pathway in human CRC240 whole cell lysate assessed as reduction in c-Myc protein expression at 5 uM after 18 hrs by Western blot analysis; method in brief: as §3
[23] = tested on: HCT-116; test: Antiproliferative activity against human HCT116 cells after 72 hrs by colorimetric MTS assay; format: functional, cell-based; details: HCT-116, 72 h; method in brief: as §4
[24] = tested on: Mus musculus; test: In vivo inhibition of Wnt/beta-catenin signaling pathway in NOD/SCID mouse xenografted with human CRC240 cells assessed as reduction in c-Myc protein expression at 1 mg/kg, po administered 11 days by Western blot method; format: functional, organism-based; method in brief: as §1
[25] = Antiproliferative activity against human CRC240 cells after 72 hrs by colorimetric MTS assay; format: functional, cell-based; method in brief: as §4
[26] = tested on: Mus musculus; test: Time at which plasma concentration stays above in vitro IC50 for antiproliferative activity against human CRC240 cells in NOD/SCID mouse at 1 mg/kg, po by LC-MS/MS analysis; format: organism-based; details: in vivo; method in brief: as §5
[27] = organism: Homo sapiens; test: Inhibition of Wnt/beta-catenin signaling pathway in human CRC240 cells cytosol lysate assessed as reduction in Axin2 protein expression at 5 uM after 18 hrs by Western blot analysis; format: cell-based; method in brief: as §3
[28] = tested on: CCD-841CoN; test: Stimulation of mitochondrial respiration in human CCD-841-CoN cells assessed as increase in oxygen consumption rate at 1 uM in presence of rotenone and […] antimycin A by polarographic analysis; format: functional, cell-based
Method in brief: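 CCD841Co cells were plated at 8000 per well and attached overnight. OCR was measured on a Seahorse XFp analyzer under basal conditions after 1 μM compound or DMSO was added. This was followed by 1 μM oligomycin, 1 μM FCCP, then 0.5 μM rotenone plus antimycin A (Mito Stress Test). Data given as mean ± SD, n = 2.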

[29] = biological target: AMP-activated protein kinase, AMPK (Homo sapiens) (UniProt P54646+O43741+P54619+Q9UGJ0+Q9Y478+Q13131+Q9UGI9); test: Induction of AMPK phosphorylation in human CCD-841-CoN cells at 0.1 to 10 uM after 2 hrs by Western blot analysis; format: cell-based
Method in brief: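 Colonic epithelial CCD841Co cells were seeded at 0.27 million per well on poly-D-lysine-coated wells and attached overnight. Medium was then switched to glucose-free DMEM with 2 mM pyruvate and 2 mM glutamine containing compound or DMSO. Whole-cell lysates were immunoblotted for phospho-Thr172 AMPK and total AMPK, with β-actin as loading control. Methods give 30 min exposure; legend gives 2 h.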

[30] = tested on: Mus musculus; test: Apparent volume of distribution in NOD/SCID mouse at 1 mg/kg, po by LC-MS/MS-based non-compartmental extravascular input analysis; format: ADME, organism-based; details: in vivo
[31] = organism: Homo sapiens; test: Inhibition of Wnt/beta-catenin signaling pathway in human HCT116 cells cytosol lysate harboring beta-catenin mutation assessed as reduction in Axin2 protein expression at 5 uM after 18 hrs by Western blot analysis; format: cell-based; method in brief: as §3
[32] = organism: Homo sapiens; test: Inhibition of Wnt/beta-catenin signaling pathway in human SW480 whole cell lysate harboring APC mutation assessed as reduction in survivin protein expression at 5 uM after 18 hrs by Western blot analysis; method in brief: as §3
[33] = biological target: Frizzled-1 (Homo sapiens) (UniProt Q9UP38); test: Induction of GFP-tagged Fzd1 (unknown origin) internalization expressed in human U2OS cells at 12.5 after 6 hrs by confocal microscopic method; format: functional, cell-based
Frizzled-1 (Homo sapiens), sequence (Q9UP38 70-647 limits assumed): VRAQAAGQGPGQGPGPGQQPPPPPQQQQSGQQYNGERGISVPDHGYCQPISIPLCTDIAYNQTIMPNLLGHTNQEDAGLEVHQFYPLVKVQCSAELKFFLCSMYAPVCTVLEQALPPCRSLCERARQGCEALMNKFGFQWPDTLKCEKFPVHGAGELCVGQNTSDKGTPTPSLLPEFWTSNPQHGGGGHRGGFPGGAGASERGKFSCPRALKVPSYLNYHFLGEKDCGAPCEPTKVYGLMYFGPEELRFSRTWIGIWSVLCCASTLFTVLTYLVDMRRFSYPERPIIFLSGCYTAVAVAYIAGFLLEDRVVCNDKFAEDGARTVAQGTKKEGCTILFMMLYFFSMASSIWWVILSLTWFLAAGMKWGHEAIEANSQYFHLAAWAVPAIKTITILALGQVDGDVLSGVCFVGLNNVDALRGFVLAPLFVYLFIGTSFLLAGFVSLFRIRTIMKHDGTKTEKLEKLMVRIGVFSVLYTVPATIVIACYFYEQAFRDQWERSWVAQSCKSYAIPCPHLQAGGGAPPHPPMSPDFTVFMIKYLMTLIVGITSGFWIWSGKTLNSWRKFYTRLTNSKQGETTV
Method in brief: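 U2OS cells stably expressing Fzd1-GFP were grown 24 h in confocal dishes and then treated 6 h at 37 °C with 12.5 μM compound, DMSO as control. Cells were fixed in 4% paraformaldehyde and imaged by confocal microscopy (488 nm excitation). Internalization was scored as intracellular green punctate vesicles.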

[34] = tested on: Mus musculus; test: Apparent clearance in NOD/SCID mouse at 1 mg/kg, po by LC-MS/MS-based non-compartmental extravascular input analysis; format: ADME, organism-based; details: in vivo
[35] = organism: Homo sapiens; test: Inhibition of Wnt/beta-catenin signaling pathway in human HCT116 whole cell lysate harboring beta-catenin mutation assessed as reduction in cyclin D1 protein expression at 5 uM after 18 hrs by Western blot analysis; method in brief: as §3
[36] = tested on: Mus musculus; test: Apparent clearance in NOD/SCID mouse at 1 mg/kg, po by LC-MS/MS-based compartmental first order extravascular input, first order elimination analysis; format: ADME, organism-based; details: in vivo
[37] = tested on: SW948; test: Antiproliferative activity against human SW948 cells after 72 hrs by colorimetric MTS assay; format: functional, cell-based; details: SW948, 72 h; method in brief: as §4
[38] = AUC (0 to 72 hrs) in NOD/SCID mouse at 1 mg/kg, po by LC-MS/MS-based non-compartmental extravascular input analysis; format: ADME, organism-based; design: dose 1 mg/kg, time < 72 hr, route oral; details: in vivo
[39] = organism: Homo sapiens; test: Inhibition of Wnt/beta-catenin signaling pathway in human SW480 cells cytosol lysate harboring APC mutation assessed as reduction in Axin2 protein expression at 5 uM after 18 hrs by Western blot analysis; format: cell-based; method in brief: as §3
[40] = Apparent oral volume of distribution in NOD/SCID mouse at 1 mg/kg by LC-MS/MS-based compartmental first order extravascular input, first order elimination analysis; format: ADME, organism-based; details: in vivo

## O=C(Nc1ccc(C(F)(F)F)cc1)c1cc(Cl)cc2nc(C(F)(F)F)[nH]c12
[1]
  inhibition: Active
[2]
  Activity: Non-Toxic
[3]
  AUC/dose: 16.9 µg·h/mL
[4]
  inhibition: Active
[5]
  inhibition: Active
[6]
  AUC/dose: 16.3 µg·h/mL
[7]
  IC50: 330 nM
[8]
  inhibition: Active
[9]
  inhibition: Active
[10]
  Activity: Active
[11]
  IC50: 120 nM
[12]
  IC50: 360 nM
[13]
  inhibition: Active
[14]
  Time: 24 h
[15]
  inhibition: Active
[16]
  IC50: 190 nM
[17]
  Activity: Active
[18]
  inhibition: Active
[19]
  inhibition: Active
[20]
  inhibition: Active
[21]
  inhibition: Active
[22]
  inhibition: Active
[23]
  IC50: 280 nM
[24]
  inhibition: Active
[25]
  IC50: 320 nM
[26]
  Time: 24 h
[27]
  inhibition: Active
[28]
  Activity: inactive
[29]
  Activity: Active
[30]
  Vz: 0.8 L/kg
[31]
  inhibition: Active
[32]
  inhibition: Active
[33]
  Activity: Active
[34]
  CL/F: 1 mL/min/kg
[35]
  inhibition: Active
[36]
  CL/F: 1 mL/min/kg
[37]
  IC50: 70 nM
[38]
  AUC(0-t) at 72 h: 16800 ng·h/mL
[39]
  inhibition: Active
[40]
  Vd/F: 0.98 L/kg
